The target in assay [1] is T1, Nitric oxide synthase, inducible (Mus musculus) (UniProt P29477).
T1 sequence (whole entry): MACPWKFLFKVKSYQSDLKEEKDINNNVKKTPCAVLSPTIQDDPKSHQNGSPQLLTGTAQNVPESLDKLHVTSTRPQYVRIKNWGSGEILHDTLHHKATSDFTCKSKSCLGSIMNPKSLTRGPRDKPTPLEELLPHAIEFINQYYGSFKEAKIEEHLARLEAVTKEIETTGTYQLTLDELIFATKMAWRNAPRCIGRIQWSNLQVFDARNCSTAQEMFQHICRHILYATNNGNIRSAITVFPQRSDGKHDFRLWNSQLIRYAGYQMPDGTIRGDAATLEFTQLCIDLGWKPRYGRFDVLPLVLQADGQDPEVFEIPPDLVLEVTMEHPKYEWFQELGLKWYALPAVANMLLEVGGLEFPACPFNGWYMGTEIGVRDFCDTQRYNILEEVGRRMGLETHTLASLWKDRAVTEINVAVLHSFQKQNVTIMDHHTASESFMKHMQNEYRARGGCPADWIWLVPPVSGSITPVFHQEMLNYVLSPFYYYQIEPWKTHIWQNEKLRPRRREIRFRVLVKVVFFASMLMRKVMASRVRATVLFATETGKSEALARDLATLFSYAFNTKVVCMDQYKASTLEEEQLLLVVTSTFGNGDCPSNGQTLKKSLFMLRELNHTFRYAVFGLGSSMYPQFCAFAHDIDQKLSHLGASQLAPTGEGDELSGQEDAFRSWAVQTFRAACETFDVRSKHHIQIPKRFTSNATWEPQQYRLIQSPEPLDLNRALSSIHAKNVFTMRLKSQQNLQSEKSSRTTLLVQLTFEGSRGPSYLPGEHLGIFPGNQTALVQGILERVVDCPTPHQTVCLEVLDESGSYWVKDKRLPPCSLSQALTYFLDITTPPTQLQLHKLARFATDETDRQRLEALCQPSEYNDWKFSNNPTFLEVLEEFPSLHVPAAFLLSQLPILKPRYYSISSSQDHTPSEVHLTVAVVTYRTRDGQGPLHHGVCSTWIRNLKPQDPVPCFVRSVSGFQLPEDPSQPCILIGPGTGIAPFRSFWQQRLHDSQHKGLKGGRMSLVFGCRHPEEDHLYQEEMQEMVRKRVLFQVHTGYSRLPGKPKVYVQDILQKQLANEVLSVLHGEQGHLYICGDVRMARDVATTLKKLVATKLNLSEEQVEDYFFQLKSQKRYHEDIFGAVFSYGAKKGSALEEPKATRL
Description: Inhibition of iNOS in mouse RAW264.7 cells assessed as anti-inflammatory activity by measuring inhibition of LPS-induced nitric oxide production at 100 uM after 24 hrs. It is filed as cell-based. An outline of the steps:
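RAW 264.7 murine macrophages grown to confluence over 24 h, then held 4 h in serum-free DMEM. Compounds or vehicle (0.1% DMSO) were added with or without LPS (200 ng/mL) for 24 h. Supernatant nitrite was measured by Griess reagent, 10 min at room temperature, A550, against a sodium nitrite standard curve. Results are % inhibition versus vehicle plus LPS; Emax is taken at 100 μM; mean ± SE.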

For assay [2], the target named is T2, Nitric oxide synthase, inducible (Mus musculus, UniProt P29477).
T2 sequence (P29477 whole entry): T1 sequence (whole entry)
The note with it: raw264.7.

pIC50: −log10 of the molar value.

The Emax is the maximal effect, on the per cent scale that the assay sets. What is called pIC50 is the negative decadic logarithm of the IC50, by convention in mol/L. Read a low pIC50 as a large IC50. As for `N=C(NCCC[C@H](N)C(=O)O)N[N+](=O)[O-]` [NITROARGININE], in assay [1], the Emax came out at 43.7%. This compound gave a pIC50 in assay [2] of 3.82.
Consider `CC(C)CNC(=O)[C@H]1[C@H]2C=C[C@@H]3[C@@H]1C[C@H]1[C@H](CCCc4ccc5c(c4)OCO5)[C@@H]2[C@@H]31` (relative stereo), for which the maximal effect (Emax) in assay [1] is 72.1%. This compound also had a pIC50 in assay [2] of 4.79.
Turning to `N=C(N)NN` [PIMAGEDINE], in assay [2], the pIC50 is 4.58.
Regarding `COc1cc([C@@H]2O[C@@H](c3cc(OC)c4c(c3)OCO4)[C@H](C)[C@H]2C)cc2c1OCO2` (relative stereo), in assay [1], the Emax came out at 65.6%. In assay [2], this compound had a pIC50 of 4.28.
For `O=C(O)[C@@H]1C=C[C@@H]2C[C@H]3[C@H](CCCc4ccc5c(c4)OCO5)[C@H]4C=C[C@@H]1[C@@H]2[C@H]43` (relative stereo) [TSANGIBEILIN A] the same measures were 96.9% and 4.30.
For `COc1cc([C@@H]2O[C@@H](c3cc(OC)c4c(c3)OCO4)[C@H](C)[C@H]2C)cc(O)c1OC` (relative stereo) [BEILSCHMINOL A] the same measures were 86.6% and 4.29.
The like results for `O=C(O)[C@@H]1C=C[C@@H]2C[C@H]3[C@H](Cc4ccc5c(c4)OCO5)[C@H]4C=C[C@@H]1[C@@H]2[C@H]43` (relative stereo) [TSANGIBEILIN B] were, in that order, 96.1% and 4.37.
With `COc1cc(C(=O)O[C@@H](c2cc(OC)c(OC)c(OC)c2)[C@H](C)C(C)=O)cc(OC)c1OC` [TSANGIN C], in assay [1], the maximal response (Emax) was 85.5%. In assay [2], this compound showed a pIC50 of 4.29.
In the case of `COc1cc([C@@H]2O[C@@H](c3cc(OC)c4c(c3)OCO4)[C@H](C)[C@H]2C)cc(OC)c1OC` (relative stereo), in assay [1], the maximal response (Emax) is 63.4%. For the same compound, the pIC50 in assay [2] is 4.31.
For `O=C(O)[C@H]1[C@H]2C=C[C@@H]3[C@@H]1C[C@H]1[C@H](CCCc4ccc5c(c4)OCO5)[C@@H]2[C@@H]31` (relative stereo) the same measures were 77.9% and 4.24.
With `CC(C)CNC(=O)[C@@H]1C=C[C@@H]2C[C@H]3[C@H](Cc4ccc5c(c4)OCO5)[C@H]4C=C[C@@H]1[C@@H]2[C@H]43` (relative stereo) [ENDIANDRAMIDE A], the Emax in assay [1] worked out at 97.3%. The compound also gave a pIC50 in assay [2] of 5.02.
Turning to `O=C(O)/C=C/[C@H]1[C@@H]2C=C[C@@H]3[C@H]1C[C@H]1[C@H](CCCCCc4ccc5c(c4)OCO5)[C@H]2[C@@H]31` (relative stereo), the Emax in assay [1] worked out at 91.4%. The pIC50 in assay [2] was 4.40.

For the origin of these results see ChEMBL document CHEMBL1821628, “Anti-inflammatory endiandric acid analogues from the roots of Beilschmiedia tsangii” (J Nat Prod, 2011).
